Laboratory results taken from ChEMBL document CHEMBL1140539, “Modification of cap group in delta-lactam-based histone deacetylase (HDAC) inhibitors” (Bioorg Med Chem Lett, 2007).
pIC50: −log10 of the molar value.

How the values were obtained:
[1] = molecular target: Histone deacetylase; test: Inhibition of HDAC in HeLa cell lysates; type: protein assay, Homo sapiens
[2] = system: PC-3; test: Growth inhibition of human PC3 cells by SRB assay; type: functional
[3] = system: ACHN; test: Growth inhibition of human ACHN cells by SRB assay; type: functional
[4] = system: HCT-15; test: Growth inhibition of human HCT15 cells by SRB assay; type: functional
[5] = system: MDA-MB-231; test: Growth inhibition of human MDA-MB-231 cells by SRB assay; type: functional
[6] = system: NUGC-3; test: Growth inhibition of human NUGC3 cells by SRB assay; type: functional
[7] = molecular target: Histone deacetylase (Homo sapiens) (UniProt Q13547+O15379+Q9UBN7+Q92769+Q9UQL6+Q8WUI4+Q9BY41+Q96DB2+P56524+Q9UKV0+Q969S8); conditions: HeLa
[8] = system: MDA-MB-231; test: Antitumor activity against MDA-MB-231 cells xenografted BALB/c nude mouse at 30 mg/kg, ip for 15 days; type: functional, Homo sapiens; conditions: MDA-MB-231, ip, 360 h, route intraperitoneal
[9] = system: MDA-MB-231; test: Antitumor activity against MDA-MB-231 cells xenografted BALB/c nude mouse assessed as body weight at 30 mg/kg, ip for 15 days; type: functional, Homo sapiens; conditions: route intraperitoneal
Outline: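 Nude mice carrying MDA-MB-231 human breast xenografts were dosed once daily by intraperitoneal injection at 30 mg/kg. Dosing began once tumours reached 50–60 mm³.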

Row | Structure (SMILES) | IC50 [1] [µM] | GI50 [2] [µM] | GI50 [3] [µM] | GI50 [4] [µM] | GI50 [5] [µM] | GI50 [6] [µM] | pIC50 [7] | inhibition in vivo at 30 mg/kg [8] [%] | Activity [9] [%]
1 | CC(=O)Nc1ccc(CN2CCC=C(CCC(=O)NO)C2=O)cc1 | 0.82 | > 10 |  |  |  |  |  |  | 
2 | COc1cccc(CN2CCC=C(CCC(=O)NO)C2=O)c1 | 1.94 | > 10 | 7.6 | 9.03 | 3.92 |  |  |  | 
3 | O=C(CCC1=CCCN(CCCc2ccc(-c3ccccc3)cc2)C1=O)NO | 0.27 | 3.23 | 2.49 | 3.19 | 1.04 | 3.7 |  |  | 
4 | O=C(CCC1=CCCN(Cc2ccc3ccccc3c2)C1=O)NO |  |  |  |  |  |  | < 5.00 |  | 
5 | O=C(CCC1=CCCN(CCc2ccc3ccccc3c2)C1=O)NO | 0.037 | 0.61 | 1.18 | 1.16 | 0.28 | 0.37 |  | 51 | 94
6 | Cc1ccccc1CN1CCC=C(CCC(=O)NO)C1=O | 2.97 | > 10 | > 10 | > 10 | 4.92 |  |  |  | 
7 | COc1ccc(CN2CCC=C(CCC(=O)NO)C2=O)cc1 | 0.44 | 7.08 | 1.67 | 6.89 | 3.86 |  |  |  | 
8 | Cc1ccc(S(=O)(=O)Nc2ccc(CN3CCC=C(CCC(=O)NO)C3=O)cc2)cc1 | 0.59 | 1.8 | 0.37 | > 10 | 0.56 |  |  |  | 
9 | O=C(CCC1=CCCN(Cc2ccc(NC(=O)c3ccccc3)cc2)C1=O)NO | 0.51 | > 10 | > 10 | > 10 | 6.03 | > 10 |  |  | 
10 | COc1ccccc1CN1CCC=C(CCC(=O)NO)C1=O | 0.86 | > 10 | > 10 | > 10 | > 10 |  |  |  | 
11 | O=C(CCC1=CCCN(CCc2ccc(-c3ccccc3)cc2)C1=O)NO | 0.23 | 0.53 | 1.18 | 1 | 0.28 | 1.65 |  |  | 
12 | O=C(CCC1=CCCN(CCCCc2ccc(-c3ccccc3)cc2)C1=O)NO | 0.2 | 2.95 | 2.67 | 4.56 | 1.28 | 4.2 |  |  | 
13 | O=C(CCC1=CCCN(CCc2cccc3ccccc23)C1=O)NO | 0.32 | 2.58 | 6.62 | 5.43 | 2.53 | 3.26 |  |  | 
14 | O=C(CCC1=CCCN(CCCc2ccc3ccccc3c2)C1=O)NO | 0.03 | 0.3 | 0.46 | 0.53 | 0.56 | 0.79 |  |  | 
15 | Cc1ccc(CN2CCC=C(CCC(=O)NO)C2=O)cc1 | 2.1 | 8.1 | 5 | 8.51 | 1.43 |  |  |  | 
16 | O=C(CCC1=CCCN(Cc2ccc(Br)cc2)C1=O)NO | 0.45 | 3.15 | 2.48 | 1.72 | 1.63 |  |  |  | 
17 | O=C(CCC1=CCCN(Cc2ccc(F)cc2)C1=O)NO | 0.56 |  |  | 9.96 |  |  |  |  | 
18 | O=C(CCCCCCC(=O)Nc1ccccc1)NO [VORINOSTAT] |  |  | 2.22 |  |  |  |  |  | 100
19 | Cc1cccc(CN2CCC=C(CCC(=O)NO)C2=O)c1 | 1.9 | > 10 | 4.38 | > 10 | 8.12 |  |  |  | 
20 | O=C(CCC1=CCCN(Cc2ccc([N+](=O)[O-])cc2)C1=O)NO | 0.23 | 3.01 | 5.21 | > 10 | 0.47 | 1.11 |  |  | 
21 | O=C(CCC1=CCCN(CCCCc2cccc3ccccc23)C1=O)NO | 0.11 | 1.69 | 1.82 | 1.67 | 1.47 | 2.01 |  |  | 
